Assay results as given in ChEMBL document CHEMBL1781935, “Amberlite-IRA-402 (OH) ion exchange resin mediated synthesis of indolizines, pyrrolo [1,2-a] quinolines and isoquinolines: antibacterial and antifungal evaluation of the products” (2011).
Converted amounts (≈) assume the structure as drawn. The source made the active and inactive calls. The rule behind the calls is not given here.

What was measured:
Escherichia coli [1] = experiment: Antibacterial activity against Escherichia coli ATCC 25938 at 1 to 1000 ug/ml after overnight incubation by disc diffusion method; assay type: functional
Outline: (§1)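 Disc diffusion on Mueller-Hinton agar. Plates seeded with 0.1 ml bacterial suspension (2 × 10^6 cfu/ml). Sterile 6 mm paper discs were impregnated with compound solutions at 1–1000 µg/ml and incubated at 37 °C overnight. Read-out was the diameter of the clear inhibition zone. Stocks were 1 mg/ml in 4% Tween 80 or 4% propylene glycol.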

Klebsiella pneumoniae [2] = experiment: Antibacterial activity against Klebsiella pneumoniae isolate J/1/4 at 1 to 1000 ug/ml after overnight incubation by disc diffusion method; assay type: functional; outline: as §1
Staphylococcus aureus [3] = experiment: Antibacterial activity against Staphylococcus aureus ATCC 25923 at 1 to 1000 ug/ml after overnight incubation by disc diffusion method; assay type: functional; outline: as §1
Pseudomonas aeruginosa [4] = experiment: Antibacterial activity against Pseudomonas aeruginosa ATCC 27853 at 1 to 1000 ug/ml after overnight incubation by disc diffusion method; assay type: functional; outline: as §1
Vibrio cholerae [5] = experiment: Antibacterial activity against Vibrio cholerae isolate 7201 at 1 to 1000 ug/ml after overnight incubation by disc diffusion method; assay type: functional
Vibrio cholerae [6] = experiment: Antibacterial activity against Vibrio cholerae isolate 720 at 1 to 1000 ug/ml after overnight incubation by disc diffusion method; assay type: functional
Bacillus subtilis [7] = experiment: Antibacterial activity against Bacillus subtilis UC564 at 1 to 1000 ug/ml after overnight incubation by disc diffusion method; assay type: functional; outline: as §1
Shigella dysenteriae [8] = experiment: Antibacterial activity against Shigella dysenteriae isolate 3 at 1 to 1000 ug/ml after overnight incubation by disc diffusion method; assay type: functional
Enterococcus faecalis [9] = experiment: Antibacterial activity against Enterococcus faecalis isolate 29212 at 1 to 1000 ug/ml after overnight incubation by disc diffusion method; assay type: functional; outline: as §1
Shigella flexneri [10] = experiment: Antibacterial activity against Shigella flexneri DN13 at 1 to 1000 ug/ml after overnight incubation by disc diffusion method; assay type: functional; outline: as §1
Salmonella typhi [11] = experiment: Antibacterial activity against Salmonella typhi DIRW at 1 to 1000 ug/ml after overnight incubation by disc diffusion method; assay type: functional; details: Salmonella enterica subsp. enterica serovar Typhi
Vibrio parahaemolyticus [12] = experiment: Antibacterial activity against Vibrio parahaemolyticus isolate 72016 at 1 to 1000 ug/ml after overnight incubation by disc diffusion method; assay type: functional; outline: as §1
Micrococcus luteus [13] = experiment: Antibacterial activity against Micrococcus luteus AGD1 at 1 to 1000 ug/ml after overnight incubation by disc diffusion method; assay type: functional; outline: as §1
Salmonella typhimurium [14] = experiment: Antibacterial activity against Salmonella Typhimurium isolate 11 at 1 to 1000 ug/ml after overnight incubation by disc diffusion method; assay type: functional, organism-based; details: Salmonella enterica subsp. enterica serovar Typhimurium; outline: as §1
Escherichia coli [15] = experiment: Antibacterial activity against Escherichia coli ATCC 25938; assay type: functional
Outline: (§2)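 MIC by broth and agar dilution. Broth: 0.1 ml suspension (2 × 10^6 cfu/ml) in Mueller-Hinton broth with test drug at 1–1000 µg/ml, 37 °C overnight. Agar: serial drug dilutions in Mueller-Hinton agar, spot-inoculated with 2 × 10^6 cfu/spot, 37 °C for 24 h. MIC was the lowest concentration with no visible growth. Antibiotic controls were included.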

Klebsiella pneumoniae [16] = experiment: Antibacterial activity against Klebsiella pneumoniae isolate J/1/4; assay type: functional; outline: as §2
Staphylococcus aureus [17] = experiment: Antibacterial activity against Staphylococcus aureus ATCC 25923; assay type: functional; outline: as §2
Pseudomonas aeruginosa [18] = experiment: Antibacterial activity against Pseudomonas aeruginosa ATCC 27853; assay type: functional; outline: as §2
Vibrio cholerae [19] = experiment: Antibacterial activity against Vibrio cholerae isolate 7201; assay type: functional
Bacillus subtilis [20] = experiment: Antibacterial activity against Bacillus subtilis UC564; assay type: functional; outline: as §2
Shigella dysenteriae [21] = experiment: Antibacterial activity against Shigella dysenteriae isolate 3; assay type: functional
Enterococcus faecalis [22] = experiment: Antibacterial activity against Streptococcus faecalis isolate 29212; assay type: functional; outline: as §2
Shigella flexneri [23] = experiment: Antibacterial activity against Shigella flexneri DN13; assay type: functional; outline: as §2
Salmonella typhi [24] = experiment: Antibacterial activity against Salmonella typhi DIRW; assay type: functional, Salmonella enterica subsp. enterica serovar Typhi; details: Salmonella enterica
Vibrio parahaemolyticus [25] = experiment: Antibacterial activity against Vibrio parahaemolyticus isolate 72016; assay type: functional; outline: as §2
Micrococcus luteus [26] = experiment: Antibacterial activity against Micrococcus luteus AGD1; assay type: functional; outline: as §2
Salmonella typhimurium [27] = experiment: Antibacterial activity against Salmonella Typhimurium isolate 11; assay type: functional, Salmonella enterica subsp. enterica serovar Typhimurium; details: Salmonella enterica; outline: as §2

SMILES	MIC (Escherichia coli [15])	MIC (Klebsiella pneumoniae [16])	MIC (Staphylococcus aureus [17])	MIC (Pseudomonas aeruginosa [18])	MIC (Vibrio cholerae [19])	MIC (Bacillus subtilis [20])	MIC (Shigella dysenteriae [21])	MIC (Enterococcus faecalis [22])	MIC (Shigella flexneri [23])	MIC (Salmonella typhi [24])	MIC (Vibrio parahaemolyticus [25])	MIC (Micrococcus luteus [26])	MIC (Salmonella typhimurium [27])	further results
CCOC(=O)c1cc(C(=O)c2ccccc2)n2ccc3ccccc3c12	64 µg/mL (≈ 186 µM)	256 µg/mL (≈ 746 µM)	256 µg/mL (≈ 746 µM)	64 µg/mL (≈ 186 µM)	32 µg/mL (≈ 93.2 µM)	64 µg/mL (≈ 186 µM)	128 µg/mL (≈ 373 µM)	256 µg/mL (≈ 746 µM)	256 µg/mL (≈ 746 µM)	> 500 µg/mL	256 µg/mL (≈ 746 µM)	500 µg/mL (≈ 1460 µM)	256 µg/mL (≈ 746 µM)	diameter of the inhibition zone (DIZ) (Escherichia coli [1]): 11.2 mm; diameter of the inhibition zone (DIZ) (Klebsiella pneumoniae [2]): 8.5 mm; diameter of the inhibition zone (DIZ) (Staphylococcus aureus [3]): 8.3 mm; diameter of the inhibition zone (DIZ) (Pseudomonas aeruginosa [4]): 11 mm; diameter of the inhibition zone (DIZ) (Vibrio cholerae [5]): 10.2 mm; diameter of the inhibition zone (DIZ) (Vibrio cholerae [6]): 10.2 mm; diameter of the inhibition zone (DIZ) (Bacillus subtilis [7]): 11.4 mm; diameter of the inhibition zone (DIZ) (Shigella dysenteriae [8]): 9.7 mm; diameter of the inhibition zone (DIZ) (Enterococcus faecalis [9]): 7 mm; diameter of the inhibition zone (DIZ) (Shigella flexneri [10]): 7.1 mm; diameter of the inhibition zone (DIZ) (Salmonella typhi [11]): inactive; diameter of the inhibition zone (DIZ) (Vibrio parahaemolyticus [12]): 8 mm; diameter of the inhibition zone (DIZ) (Micrococcus luteus [13]): 8.1 mm; diameter of the inhibition zone (DIZ) (Salmonella typhimurium [14]): inactive
CCOC(=O)c1cc2ccc3ccccc3n2c1C(=O)c1ccccc1	> 500 µg/mL	> 500 µg/mL	> 500 µg/mL	> 500 µg/mL	> 500 µg/mL	> 500 µg/mL	> 500 µg/mL	> 500 µg/mL	> 500 µg/mL	> 500 µg/mL	> 500 µg/mL	> 500 µg/mL	> 500 µg/mL	
CC1(C)S[C@@H]2[C@H](NC(=O)[C@H](N)c3ccc(O)cc3)C(=O)N2[C@H]1C(=O)O [AMOXICILLIN]	0.5 µg/mL (≈ 1.37 µM)	128 µg/mL (≈ 350 µM)	0.5 µg/mL (≈ 1.37 µM)	256 µg/mL (≈ 701 µM)	256 µg/mL (≈ 701 µM)	0.5 µg/mL (≈ 1.37 µM)	64 µg/mL (≈ 175 µM)	0.25 µg/mL (≈ 0.684 µM)	128 µg/mL (≈ 350 µM)	128 µg/mL (≈ 350 µM)	256 µg/mL (≈ 701 µM)	0.5 µg/mL (≈ 1.37 µM)	> 1000 µg/mL	
COC(=O)c1c(C(=O)OC)c2c3ccccc3ccn2c1C(=O)c1ccccc1	256 µg/mL (≈ 661 µM)	500 µg/mL (≈ 1290 µM)	256 µg/mL (≈ 661 µM)	500 µg/mL (≈ 1290 µM)	500 µg/mL (≈ 1290 µM)	> 500 µg/mL	> 500 µg/mL	> 500 µg/mL	> 500 µg/mL	> 500 µg/mL	256 µg/mL (≈ 661 µM)	> 500 µg/mL	256 µg/mL (≈ 661 µM)	
